Data taken from ChEMBL document CHEMBL1833867, “Conformationally constrained analogs of BAY 59-3074 as novel cannabinoid receptor ligands” (Bioorg Med Chem Lett, 2011).

Columns and labels:
[1] = Selectivity ratio of Ki for rat cannabinoid CB1 receptor to Ki for human cannabinoid CB2 receptor
Cannabinoid receptor 2 [2] = target: Cannabinoid receptor 2 (Homo sapiens, UniProt P34972); assay: Displacement of [3H]CP55940 from human cannabinoid CB2 receptor
Cannabinoid receptor 1 = Cannabinoid receptor 1 (Rattus norvegicus, UniProt P20272); assay: Displacement of [3H]CP55940 from rat cannabinoid CB1 receptor
Cannabinoid receptor 2 [3] = target: Cannabinoid receptor 2 (Mus musculus, UniProt P47936); assay: Displacement of [3H]CP55940 from mouse cannabinoid CB2 receptor
[4] = Binding affinity to CB receptor in rat brain membranes; format: cell membranes
Outline: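 Radioligand competition binding at rat CB1, displacing [3H]CP55,940.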

Cannabinoid receptor 1, sequence (P20272 whole entry): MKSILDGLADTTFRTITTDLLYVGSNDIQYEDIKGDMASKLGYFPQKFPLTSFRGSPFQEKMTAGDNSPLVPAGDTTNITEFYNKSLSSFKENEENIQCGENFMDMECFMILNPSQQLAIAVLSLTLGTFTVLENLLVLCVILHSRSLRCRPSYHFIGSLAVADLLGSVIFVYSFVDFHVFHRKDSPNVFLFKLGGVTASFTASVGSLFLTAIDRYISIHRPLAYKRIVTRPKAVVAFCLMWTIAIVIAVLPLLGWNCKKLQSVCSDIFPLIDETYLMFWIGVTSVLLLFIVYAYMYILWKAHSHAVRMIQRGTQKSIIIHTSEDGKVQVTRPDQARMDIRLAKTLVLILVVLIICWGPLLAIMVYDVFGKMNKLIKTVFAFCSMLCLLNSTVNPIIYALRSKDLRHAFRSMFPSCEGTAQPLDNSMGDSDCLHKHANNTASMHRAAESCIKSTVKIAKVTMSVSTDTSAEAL
Cannabinoid receptor 2 (Mus musculus, UniProt P47936), sequence (P47936 whole entry): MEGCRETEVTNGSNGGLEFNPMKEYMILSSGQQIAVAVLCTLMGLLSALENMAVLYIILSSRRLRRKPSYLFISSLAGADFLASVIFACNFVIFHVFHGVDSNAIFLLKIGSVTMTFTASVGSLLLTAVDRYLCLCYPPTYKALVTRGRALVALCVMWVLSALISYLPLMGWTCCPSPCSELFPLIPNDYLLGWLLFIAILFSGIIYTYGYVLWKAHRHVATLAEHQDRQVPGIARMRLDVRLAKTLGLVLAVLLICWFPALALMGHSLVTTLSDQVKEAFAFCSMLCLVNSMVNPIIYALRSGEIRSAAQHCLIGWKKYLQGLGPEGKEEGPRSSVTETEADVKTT
Cannabinoid receptor 2 (Homo sapiens, UniProt P34972), sequence (P34972 whole entry): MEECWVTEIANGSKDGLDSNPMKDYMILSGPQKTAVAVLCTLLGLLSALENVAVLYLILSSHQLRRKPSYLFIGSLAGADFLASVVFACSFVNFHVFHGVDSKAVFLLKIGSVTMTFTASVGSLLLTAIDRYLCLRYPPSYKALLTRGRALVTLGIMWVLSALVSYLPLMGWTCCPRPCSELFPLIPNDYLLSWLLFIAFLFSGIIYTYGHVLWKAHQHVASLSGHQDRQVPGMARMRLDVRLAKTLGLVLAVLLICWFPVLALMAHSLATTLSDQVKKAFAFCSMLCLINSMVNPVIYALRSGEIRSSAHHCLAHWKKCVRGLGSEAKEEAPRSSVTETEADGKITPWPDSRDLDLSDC

## N#Cc1c(C(F)(F)F)ccc2c1Oc1c(cccc1OS(=O)(=O)CCCC(F)(F)F)C2
[1]
  Ratio Ki: 12.4
Cannabinoid receptor 2 [2]
  Ki: 1.16 µM
Cannabinoid receptor 1
  Ki: 14.4 µM
Cannabinoid receptor 2 [3]
  Ki: 1.13 µM

## N#Cc1c(C(F)(F)F)ccc2c1oc1ccc(OS(=O)(=O)CCCC(F)(F)F)cc12
[1]
  Ratio Ki: 0.76
Cannabinoid receptor 2 [2]
  Ki: 3.29 µM
Cannabinoid receptor 1
  Ki: 2.53 µM
Cannabinoid receptor 2 [3]
  Ki: 1.71 µM

## N#Cc1c(Oc2cccc(OS(=O)(=O)CCCC(F)(F)F)c2)cccc1C(F)(F)F
[1]
  Ratio Ki: 1.21

## N#Cc1c(C(F)(F)F)ccc2c1oc1c(OS(=O)(=O)CCCC(F)(F)F)cccc12
[1]
  Ratio Ki: 9
Cannabinoid receptor 2 [2]
  Ki: 0.253 µM
Cannabinoid receptor 1
  Ki: 2.28 µM
Cannabinoid receptor 2 [3]
  Ki: 0.41 µM

## N#Cc1c(C(F)(F)F)ccc2c1oc1cc(OS(=O)(=O)CCCC(F)(F)F)ccc12
[1]
  Ratio Ki: 3.35
Cannabinoid receptor 2 [2]
  Ki: 0.317 µM
Cannabinoid receptor 1
  Ki: 1.06 µM
Cannabinoid receptor 2 [3]
  Ki: 0.339 µM

## O=S(=O)(CCCC(F)(F)F)Oc1cccc(Oc2cccc3c2C[C@H](CO)C3)c1
[4]
  Ki: 0.00046 µM

## N#Cc1c(C(F)(F)F)ccc2c1oc1cccc(OS(=O)(=O)CCCC(F)(F)F)c12
[1]
  Ratio Ki: 1.05
Cannabinoid receptor 2 [2]
  Ki: 1.81 µM
Cannabinoid receptor 1
  Ki: 1.9 µM
Cannabinoid receptor 2 [3]
  Ki: 0.676 µM
